What was measured:
[1] = test system: Rattus norvegicus; test: Antiinflammatory activity in rat assessed as inhibition of carrageenan-induced paw oedema at 10 mg/kg, po after 3 hrs; assay type: functional; parameters: scale not given: the % may be the effect or the level left
Summary of the method: (§1)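 Rats, six per group, were dosed orally (10 or 20 mg/kg, suspension in 1% carboxymethyl cellulose) before carrageenan paw injection. Paw volume was read by mercury-displacement plethysmography just before and 30 min, 1, 2 and 3 h after carrageenan. %inhibition = 100[1 − (a − x)/(b − y)], with the test group's pre/post volumes set against the vehicle control group's. Reported as mean ± SEM (n = 6) with ANOVA.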

[2] = test system: Mus musculus; test: Analgesic activity in Wister albino mice at 20 mg/kg, po after 3 hrs by tail-flick test
[3] = test system: Rattus norvegicus; test: Antiinflammatory activity in rat assessed as inhibition of carrageenan-induced paw oedema at 20 mg/kg, po after 30 mins; assay type: functional; parameters: scale not given: the % may be the effect or the level left; summary of the method: as §1
[4] = test system: Mus musculus; test: Analgesic activity in Wister albino mice at 10 mg/kg, po after 3 hrs by tail-flick test
[5] = test system: Mus musculus; test: Analgesic activity in Wister albino mice at 10 mg/kg, po after 30 mins by tail-flick test
[6] = test system: Rattus norvegicus; test: Antiinflammatory activity in rat assessed as inhibition of carrageenan-induced paw oedema at 10 mg/kg, po after 2 hrs; assay type: functional; parameters: scale not given: the % may be the effect or the level left; summary of the method: as §1
[7] = test system: Rattus norvegicus; test: Antiinflammatory activity in rat assessed as inhibition of carrageenan-induced paw oedema at 10 mg/kg, po after 1 hr; assay type: functional; parameters: scale not given: the % may be the effect or the level left; summary of the method: as §1
[8] = test system: Rattus norvegicus; test: Antiinflammatory activity in rat assessed as inhibition of carrageenan-induced paw oedema at 20 mg/kg, po after 1 hr; assay type: functional; parameters: scale not given: the % may be the effect or the level left; summary of the method: as §1
[9] = test system: Rattus norvegicus; test: Antiinflammatory activity in rat assessed as inhibition of carrageenan-induced paw oedema at 10 mg/kg, po after 30 mins; assay type: functional; parameters: scale not given: the % may be the effect or the level left; summary of the method: as §1
[10] = test system: Mus musculus; test: Analgesic activity in Wister albino mice at 20 mg/kg, po after 30 mins by tail-flick test
[11] = test system: Rattus norvegicus; test: Antiinflammatory activity in rat assessed as inhibition of carrageenan-induced paw oedema at 20 mg/kg, po after 3 hrs; assay type: functional; parameters: scale not given: the % may be the effect or the level left; summary of the method: as §1
[12] = test system: Mus musculus; test: Analgesic activity in Wister albino mice at 20 mg/kg, po after 2 hrs by tail-flick test
[13] = test system: Rattus norvegicus; test: Antiinflammatory activity in rat assessed as inhibition of carrageenan-induced paw oedema at 20 mg/kg, po after 2 hrs; assay type: functional; parameters: scale not given: the % may be the effect or the level left; summary of the method: as §1
[14] = test system: Mus musculus; test: Analgesic activity in Wister albino mice at 20 mg/kg, po after 1 hr by tail-flick test
[15] = test system: Mus musculus; test: Analgesic activity in Wister albino mice at 10 mg/kg, po after 1 hr by tail-flick test
[16] = test system: Mus musculus; test: Analgesic activity in Wister albino mice at 10 mg/kg, po after 2 hrs by tail-flick test
[17] = test system: Rattus norvegicus; test: Toxicity in Wistar albino rat assessed as ulcer index at 20 mg/kg, ip administered once daily for 3 days; assay type: organism-based; parameters: dose 20 mg/kg, route intraperitoneal; conditions: in vivo, 72 h
Summary of the method: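 Wistar albino rats of either sex (150–200 g), six per group, housed at 25 °C, 45–55% RH, 12-h light/dark cycle and acclimatized one week. Dosing was intraperitoneal as a suspension in 10% v/v Tween-80, with a vehicle-only control group. Animals were fasted 36 h, then pylorus-ligated (Shay method) on day 4 and sacrificed 4 h later for ulcer index. Values are mean ± SEM (n = 6), analysed by one-way ANOVA.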

SMILES | Activity [1] [%] | Activity [2] [%] | Activity [3] [%] | Activity [4] [%] | Activity [5] [%] | Activity [6] [%] | Activity [7] [%] | Activity [8] [%] | Activity [9] [%] | Activity [10] [%] | Activity [11] [%] | Activity [12] [%] | Activity [13] [%] | Activity [14] [%] | Activity [15] [%] | Activity [16] [%] | UI [17]
CN1CCN(c2ccc(-c3c4c(N)ncnc4nc4[nH]c(=S)[nH]c(=O)c34)cc2)CC1 | 31 | 43 | 43 | 36 | 39 | 38 | 37 | 48 | 35 | 50 | 38 | 58 | 50 | 58 | 43 | 45 | 0.69
N=c1sc(=S)[nH]c2nc3[nH]c(=S)[nH]c(=O)c3c(-c3ccc(N4CCCCC4)cc3)c12 | 25 | 39 | 37 | 34 | 38 | 39 | 38 | 40 | 33 | 51 | 33 | 56 | 46 | 53 | 42 | 48 | 0.73
Nc1ncnc2nc3[nH]c(=S)[nH]c(=O)c3c(-c3ccc(N4CCCCC4)cc3)c12 | 32 | 38 | 42 | 32 | 41 | 40 | 39 | 45 | 33 | 55 | 39 | 59 | 48 | 57 | 49 | 52 | 0.58
CN1CCN(c2ccc(-c3c(C#N)c(N)nc4[nH]c(=S)[nH]c(=O)c34)cc2)CC1 | 31 | 52 | 48 | 44 | 53 | 46 | 40 | 55 | 39 | 67 | 37 | 72 | 60 | 68 | 60 | 64 | 0.51
Nc1nc(=S)[nH]c2nc3[nH]c(=S)[nH]c(=O)c3c(-c3ccc(N4CCCCC4)cc3)c12 |  |  |  |  |  |  |  |  |  |  |  |  |  |  |  |  | 0.69
O=c1[nH]cnc2nc3[nH]c(=S)[nH]c(=O)c3c(-c3ccc(N4CCCCC4)cc3)c12 | 27 | 39 | 35 | 33 | 32 | 38 | 34 | 41 | 30 | 40 | 32 | 55 | 44 | 50 | 36 | 45 | 0.89
N=c1sc(=S)[nH]c2nc3[nH]c(=S)[nH]c(=O)c3c(-c3ccc(N4CCOCC4)cc3)c12 | 21 | 44 | 30 | 32 | 39 | 31 | 28 | 34 | 25 | 49 | 30 | 56 | 42 | 53 | 41 | 44 | 0.89

— ChEMBL document CHEMBL1137007, “Synthesis of 4-substituted pyrido[2,3-d]pyrimidin-4(1H)-one as analgesic and anti-inflammatory agents” (Bioorg Med Chem Lett, 2009)
